In ChEMBL document CHEMBL1687757, “Many chromosomal genes modulate MarA-mediated multidrug resistance in Escherichia coli” (2010) one finds Activity and MIC data, which are given here for one compound.

≈ marks a conversion by molar mass, not a printed value.

One experiment relates to Escherichia coli. Nature of the experiment: Antibacterial activity against marA-overproducing Escherichia coli CR1000 harboring inactivated pcnB gene assessed as MarA-mediated multidrug resistance level by measuring fold decrease in MIC relative to MarA-deficient Escherichia coli CR2000. Type of experiment: functional. The arrangement: scale not given: the % may be the effect or the level left.
Conditions: not given
In short, it runs like this:
(§1)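 Each inactivated gene was transferred into both the ΔmarR (CR1000) and the ΔmarRA (CR2000) BW25113 backgrounds. Each derivative was grown overnight in LB and tested by Etest on Mueller-Hinton plates, read after 20 h at 37°C, against cefoxitin, norfloxacin, chloramphenicol and minocycline. The MarA-mediated level compares the MIC in the ΔmarR derivative with the MIC in the matching ΔmarRA derivative.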
Take `CO[C@@]1(NC(=O)Cc2cccs2)C(=O)N2C(C(=O)O)=C(COC(N)=O)CS[C@@H]21` [CEFOXITIN]: the Activity stood at 10%.

The subject of the next experiment is Escherichia coli. Nature of the experiment: Antibacterial activity against marA-overproducing Escherichia coli CR1000 harboring inactivated metV gene assessed as MarA-mediated multidrug resistance level by measuring fold change in MIC relative to MarA-deficient Escherichia coli CR2000. Type of experiment: functional.
Conditions: not given
In short, it runs like this:
as §1
Turning to `CO[C@@]1(NC(=O)Cc2cccs2)C(=O)N2C(C(=O)O)=C(COC(N)=O)CS[C@@H]21` [CEFOXITIN], the Activity came out at 74%.

Another experiment concerns Escherichia coli. Nature of the experiment: Antibacterial activity against marA-overproducing Escherichia coli CR1000 harboring inactivated appA gene assessed as MarA-mediated multidrug resistance level by measuring fold change in MIC relative to MarA-deficient Escherichia coli CR2000. Type of experiment: functional.
Conditions: not given
In a few lines:
as §1
For `CO[C@@]1(NC(=O)Cc2cccs2)C(=O)N2C(C(=O)O)=C(COC(N)=O)CS[C@@H]21` [CEFOXITIN], the Activity is 68%.

The next experiment has as its system Escherichia coli. Description: Antibacterial activity against MarA-overexpressing Escherichia coli CR1000 after 20 hrs by Etest method. It is filed as functional. As to conditions: CR1000, 20 h. In short, it runs like this:
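MICs by Etest strips on Mueller-Hinton plates, following the manufacturer's specifications. Cells came from overnight liquid cultures in LB at 37°C with agitation. Plates were read after 20 h at 37°C. Antibiotics tested were cefoxitin, norfloxacin, chloramphenicol and minocycline.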
As to `CO[C@@]1(NC(=O)Cc2cccs2)C(=O)N2C(C(=O)O)=C(COC(N)=O)CS[C@@H]21` [CEFOXITIN], the MIC (usually the lowest concentration that inhibits growth of the organism) was found to be 10.6 µg/mL (≈ 24.8 µM).

The next experiment has as its system Escherichia coli. Description: Antibacterial activity against marA-overproducing Escherichia coli CR1000 harboring inactivated ynfE gene assessed as MarA-mediated multidrug resistance level by measuring fold change in MIC relative to MarA-deficient Escherichia coli CR2000. Type of experiment: functional.
Conditions: not given
In short, it runs like this: as §1
For `CO[C@@]1(NC(=O)Cc2cccs2)C(=O)N2C(C(=O)O)=C(COC(N)=O)CS[C@@H]21` [CEFOXITIN], the Activity is listed as 94%.

The subject of another experiment is Escherichia coli. Description: Antibacterial activity against marA-overproducing Escherichia coli CR1000 harboring inactivated metL gene assessed as MarA-mediated multidrug resistance level by measuring fold change in MIC relative to MarA-deficient Escherichia coli CR2000. It is filed as functional.
Conditions: not given
In short, it runs like this:
as §1
Take `CO[C@@]1(NC(=O)Cc2cccs2)C(=O)N2C(C(=O)O)=C(COC(N)=O)CS[C@@H]21` [CEFOXITIN]: the Activity was determined as 120%.

The test system of the next experiment is Escherichia coli. Nature of the experiment: Antibacterial activity against marA-overproducing Escherichia coli CR1000 harboring inactivated maoC gene assessed as MarA-mediated multidrug resistance level by measuring fold change in MIC relative to MarA-deficient Escherichia coli CR2000.
Conditions: not given
Type of experiment: functional. In short, it runs like this: as §1
For `CO[C@@]1(NC(=O)Cc2cccs2)C(=O)N2C(C(=O)O)=C(COC(N)=O)CS[C@@H]21` [CEFOXITIN], the Activity is given as 100%.

The next experiment has as its system Escherichia coli. Nature of the experiment: Antibacterial activity against marA-overproducing Escherichia coli CR1000 harboring inactivated cspGp gene assessed as MarA-mediated multidrug resistance level by measuring fold change in MIC relative to MarA-deficient Escherichia coli CR2000. Type of experiment: functional.
Conditions: not given
In short, it runs like this: as §1
For `CO[C@@]1(NC(=O)Cc2cccs2)C(=O)N2C(C(=O)O)=C(COC(N)=O)CS[C@@H]21` [CEFOXITIN], the Activity worked out at 54%.

Another experiment deals with Escherichia coli. Nature of the experiment: Antibacterial activity against marA-overproducing Escherichia coli CR1000 harboring inactivated hns gene assessed as MarA-mediated multidrug resistance level by measuring fold decrease in MIC relative to MarA-deficient Escherichia coli CR2000. The arrangement: scale not given: the % may be the effect or the level left.
Conditions: not given
Type of experiment: functional. In a few lines:
as §1
`CO[C@@]1(NC(=O)Cc2cccs2)C(=O)N2C(C(=O)O)=C(COC(N)=O)CS[C@@H]21` [CEFOXITIN]: the Activity is given as 19%.

The next experiment relates to Escherichia coli. Nature of the experiment: Antibacterial activity against marA-overproducing Escherichia coli CR1000 harboring inactivated ompR gene assessed as MarA-mediated multidrug resistance level by measuring fold change in MIC relative to MarA-deficient Escherichia coli CR2000. Type of experiment: functional.
Conditions: not given
In a few lines: as §1
For `CO[C@@]1(NC(=O)Cc2cccs2)C(=O)N2C(C(=O)O)=C(COC(N)=O)CS[C@@H]21` [CEFOXITIN], the Activity was 67%.

Another experiment has as its system Escherichia coli. Description: Antibacterial activity against marA-overproducing Escherichia coli CR1000 harboring inactivated yfdG gene assessed as MarA-mediated multidrug resistance level by measuring fold change in MIC relative to MarA-deficient Escherichia coli CR2000. It is filed as functional.
Conditions: not given
In a few lines:
as §1
With `CO[C@@]1(NC(=O)Cc2cccs2)C(=O)N2C(C(=O)O)=C(COC(N)=O)CS[C@@H]21` [CEFOXITIN], the Activity came to 68%.

For the next experiment, the system named is Escherichia coli. Description: Antibacterial activity against marA-overproducing Escherichia coli CR1000 harboring inactivated acrB gene assessed as MarA-mediated multidrug resistance level by measuring fold decrease in MIC relative to MarA-deficient Escherichia coli CR2000. Type of experiment: functional. On the set-up: scale not given: the % may be the effect or the level left.
Conditions: not given
In short, it runs like this: as §1
Take `CO[C@@]1(NC(=O)Cc2cccs2)C(=O)N2C(C(=O)O)=C(COC(N)=O)CS[C@@H]21` [CEFOXITIN]: the Activity is recorded as 6%.

The test system of a further experiment is Escherichia coli. Description: Antibacterial activity against marA-overproducing Escherichia coli CR1000 harboring inactivated cyaA gene assessed as MarA-mediated multidrug resistance level by measuring fold decrease in MIC relative to MarA-deficient Escherichia coli CR2000. It is filed as functional. On the set-up: scale not given: the % may be the effect or the level left.
Conditions: not given
In short, it runs like this: as §1
Take `CO[C@@]1(NC(=O)Cc2cccs2)C(=O)N2C(C(=O)O)=C(COC(N)=O)CS[C@@H]21` [CEFOXITIN]: the Activity is 43%.

Another experiment concerns Escherichia coli. Nature of the experiment: Antibacterial activity against marA-overproducing Escherichia coli CR1000 harboring inactivated recD gene assessed as MarA-mediated multidrug resistance level by measuring fold change in MIC relative to MarA-deficient Escherichia coli CR2000. It is filed as functional.
Conditions: not given
In a few lines:
as §1
For `CO[C@@]1(NC(=O)Cc2cccs2)C(=O)N2C(C(=O)O)=C(COC(N)=O)CS[C@@H]21` [CEFOXITIN], the Activity was 80%.
